Results on five compounds are retold here after ChEMBL document CHEMBL1127424, “7-azetidinylquinolones as antibacterial agents. 2. Synthesis and biological activity of 7-(2,3-disubstituted-1-azetidinyl)-4-oxoquinoline- and -1,8-naphthyridine-3-carboxylic acids. Properties and structure-activity relationships of quinolones with an azetidine moiety” (J Med Chem, 1994).

Values after ≈ are worked out from the molar mass of the structure shown.

One data set has as its system Bacillus cereus. The data set is described as follows: In vitro minimum inhibitory concentration for Bacillus cereus ATCC 11778. It is filed as functional. The procedure, abridged:
(§1)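 Serial 2-fold agar dilution in Mueller Hinton medium, run alongside a reference quinolone. Inoculum adjusted to 10⁸ cfu/mL; compound range 0.007–16 μg/mL.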

In data set [1] the test system is Mus musculus. Description: Evaluation of efficacy on systemic infections Staphylococcus aureus HS-93, after oral administration in mice. It is filed as functional. The procedure, abridged:
(§2)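 Single oral dose given immediately after infection, one of four doses per group, chosen from in vitro activity. Survival scored after one week. ED50 (total mg/kg protecting 50%) interpolated from survival rates.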

Data set [2] concerns Mus musculus. Description: Evaluation of efficacy on systemic infections Escherichia coli HM-42, after oral administration in mice. Format: functional. The method in brief:
as §2

Data set [3] has as its system Staphylococcus epidermidis. The data set is described as follows: In vitro minimum inhibitory concentration for Staphylococcus epidermidis ATCC 155-1. It is filed as functional. The procedure, abridged: as §1
The subject of the next data set is Morganella morganii. Description: In vitro minimum inhibitory concentration for Morganella morganii ATCC 8019. Format: functional. The procedure, abridged: as §1
Data set [4] is described as follows: HPLC capacity factor (k'). Format: ADME. The method in brief:
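Ion-pair reversed-phase HPLC on ODS-2 (10 μm) at 45 °C. Mobile phase: 10 mM sodium heptanesulfonate plus 50 mM KH2PO4 (pH 3.5)–methanol 45:55, 1 mL/min. Samples at 100 μg/mL in DMF, injected in duplicate, UV 280 nm. k' = (tR − t0)/t0.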

The test system of another data set is Enterobacter cloacae. The data set is described as follows: In vitro minimum inhibitory concentration for Enterobacter cloacae ATCC 23355. It is filed as functional.
Another data set relates to Pseudomonas aeruginosa. The data set is described as follows: In vitro minimum inhibitory concentration for Pseudomonas aeruginosa ATCC 10145. It is filed as functional. The method in brief:
as §1

The subject of the next data set is Escherichia coli. The data set is described as follows: In vitro minimum inhibitory concentration for Escherichia coli ATCC 10799. It is filed as functional. The method in brief:
as §1

For a further data set, the system named is Enterococcus faecalis. Description: In vitro minimum inhibitory concentration for Streptococcus faecalis ATCC 10541. Format: functional. The procedure, abridged: as §1
Data set [5] can be described thus: Solubility (buffer pH 7.4). Format: physicochemical. As to conditions: read-out: S. The procedure, abridged: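 Excess solid shaken in 0.05 M phosphate buffer pH 7.4 for 24 h at 25 °C. Suspension filtered through 0.22 μm, discarding the first portion. Filtrate diluted in 0.1 N HCl or 0.1 N NaOH and read by UV at the compound's absorbance maximum.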
A further data set has as its system Proteus vulgaris. Description: In vitro minimum inhibitory concentration for Proteus vulgaris ATCC 8427. It is filed as functional. The procedure, abridged: as §1
Data set [6] has as its system Mus musculus. The data set is described as follows: Evaluation of efficacy on systemic infections Pseudomonas aeruginosa HS-116, after oral administration in mice. It is filed as functional. The method in brief: as §2
The next data set concerns Klebsiella pneumoniae. The data set is described as follows: In vitro minimum inhibitory concentration to inhibit Klebsiella pneumoniae ATCC 10031. Format: functional. The method in brief:
as §1

A further data set deals with Staphylococcus aureus. Description: In vitro minimum inhibitory concentration for Staphylococcus aureus ATCC 25178. It is filed as functional. The procedure, abridged: as §1
Another data set relates to Bacillus subtilis. Description: In vitro minimum inhibitory concentration for Bacillus subtilis ATCC 6633. It is filed as functional. The method in brief: as §1
Data set [7] is described as follows: AUC (0-4 hr) ug/ml/h. It is filed as ADME, cell-free. Details: time < 4 hr; concentration or dose not given beside the values. The note with it: plasma. The method in brief:
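Mice dosed once orally at 50 mg/kg; blood taken from groups of six mice at 0.5, 1, 2 and 4 h. Serum drug assayed by disk agar diffusion bioassay (Bacillus subtilis ATCC 6633 on Seed Agar, 37 °C, 18 h), giving total activity.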

As to `C[C@H]1[C@H](N)CN1c1nc2c(cc1F)c(=O)c(C(=O)O)cn2-c1ccc(F)cc1F`, the minimum inhibitory concentration (MIC) against Bacillus cereus came to 0.25 µg/mL (≈ 0.618 µM); in data set [3], 0.25 µg/mL (≈ 0.618 µM); against Morganella morganii, 0.25 µg/mL (≈ 0.618 µM); in the data set on Enterobacter cloacae, 0.12 µg/mL (≈ 0.297 µM); in the data set with Pseudomonas aeruginosa it was 1 µg/mL (≈ 2.47 µM); against Escherichia coli it was 0.25 µg/mL (≈ 0.618 µM). Moreover, the minimal inhibitory concentration (MIC) was 1 µg/mL (≈ 2.47 µM) in the data set on Enterococcus faecalis; 1 µg/mL (≈ 2.47 µM) in the data set on Proteus vulgaris; 0.06 µg/mL (≈ 0.148 µM) with Klebsiella pneumoniae; 0.12 µg/mL (≈ 0.297 µM) in the data set with Staphylococcus aureus; 0.06 µg/mL (≈ 0.148 µM) against Bacillus subtilis. Besides, the figures for the ED50 in the data set on Mus musculus [1], with Mus musculus [2] and in the data set on Mus musculus [6] were 8.9 mg/kg, 3.3 mg/kg and 140 mg/kg, respectively. In addition, the “Log k'” value in data set [4] is recorded as 0.1417. Also, the solubility in data set [5] is 10.4 µg/mL (≈ 25.7 µM). Also, in data set [7], the AUC was 25800 ng·h/mL.
With `C[C@H]1[C@H](N)CN1c1c(F)cc2c(=O)c(C(=O)O)cn(-c3ccc(F)cc3)c2c1F`, the MIC worked out at 0.25 µg/mL (≈ 0.62 µM) in the data set with Bacillus cereus; 0.12 µg/mL (≈ 0.298 µM) in data set [3]; 0.25 µg/mL (≈ 0.62 µM) with Morganella morganii; 0.12 µg/mL (≈ 0.298 µM) in the data set on Enterobacter cloacae; 2 µg/mL (≈ 4.96 µM) with Pseudomonas aeruginosa; 0.12 µg/mL (≈ 0.298 µM) against Escherichia coli. Also, the MIC against Enterococcus faecalis was determined as 2 µg/mL (≈ 4.96 µM); with Proteus vulgaris it was 0.5 µg/mL (≈ 1.24 µM); in the data set with Klebsiella pneumoniae, 0.12 µg/mL (≈ 0.298 µM); against Staphylococcus aureus it was 0.25 µg/mL (≈ 0.62 µM); against Bacillus subtilis, 0.12 µg/mL (≈ 0.298 µM). Moreover, the median effective dose (ED50) stood at 5.7 mg/kg in the data set with Mus musculus [1], 2.5 mg/kg in the data set with Mus musculus [2] and 54.6 mg/kg in the data set on Mus musculus [6]. In data set [4], the “Log k'” value is 0.1875. The solubility in [5] turned out to be 11.2 µg/mL (≈ 27.8 µM). The compound further had an AUC in data set [7] of 31400 ng·h/mL.
For `C[C@H]1[C@H](N)CN1c1c(F)cc2c(=O)c(C(=O)O)cn(-c3ccc(F)cc3F)c2c1Cl`, the MIC was 0.03 µg/mL (≈ 0.0685 µM) in the data set on Bacillus cereus; 0.06 µg/mL (≈ 0.137 µM) in data set [3]; 0.25 µg/mL (≈ 0.571 µM) in the data set on Morganella morganii; 0.12 µg/mL (≈ 0.274 µM) against Enterobacter cloacae; 0.5 µg/mL (≈ 1.14 µM) with Pseudomonas aeruginosa; 0.06 µg/mL (≈ 0.137 µM) in the data set on Escherichia coli. For the same compound, the MIC against Enterococcus faecalis worked out at 0.25 µg/mL (≈ 0.571 µM); with Proteus vulgaris it was 0.25 µg/mL (≈ 0.571 µM); in the data set with Klebsiella pneumoniae it was 0.12 µg/mL (≈ 0.274 µM); against Staphylococcus aureus it was 0.12 µg/mL (≈ 0.274 µM); in the data set with Bacillus subtilis it was 0.03 µg/mL (≈ 0.0685 µM). In addition, the ED50 in the data set with Mus musculus [1] turned out to be 4.3 mg/kg; with Mus musculus [2], 3.6 mg/kg; in the data set on Mus musculus [6], 86.9 mg/kg. Also, in data set [4], the “Log k'” value was 0.3553. In data set [5], the solubility turned out to be 16.5 µg/mL (≈ 37.7 µM). Also, the AUC in [7] is 32300 ng·h/mL.
For `C[C@H]1[C@@H](N)CN1c1c(F)cc2c(=O)c(C(=O)O)cn(C3CC3)c2c1F`, the minimal inhibitory concentration (MIC) is 0.12 µg/mL (≈ 0.344 µM) with Bacillus cereus; 0.12 µg/mL (≈ 0.344 µM) in [3]; 0.012 µg/mL (≈ 0.0344 µM) in the data set with Morganella morganii; 0.06 µg/mL (≈ 0.172 µM) in the data set with Enterobacter cloacae; 1 µg/mL (≈ 2.86 µM) in the data set with Pseudomonas aeruginosa; 0.12 µg/mL (≈ 0.344 µM) with Escherichia coli. For the same compound, the MIC against Enterococcus faecalis was 1 µg/mL (≈ 2.86 µM); against Proteus vulgaris it was 0.25 µg/mL (≈ 0.716 µM); in the data set on Klebsiella pneumoniae, 0.12 µg/mL (≈ 0.344 µM); in the data set on Staphylococcus aureus, 0.012 µg/mL (≈ 0.0344 µM); in the data set with Bacillus subtilis, 0.06 µg/mL (≈ 0.172 µM). Further, the results for the median effective dose (ED50) in the data set on Mus musculus [1], in the data set on Mus musculus [2] and in the data set with Mus musculus [6] were 18.6 mg/kg, 6.2 mg/kg and 123 mg/kg, respectively. In addition, the “Log k'” value in data set [4] is listed as 0.0813. In addition, in data set [5], the solubility came to 23.6 µg/mL (≈ 67.6 µM). Moreover, in [7], the area under the curve (AUC) is 9000 ng·h/mL.
`C[C@H]1[C@H](N)CN1c1c(F)cc2c(=O)c(C(=O)O)cn(-c3ccc(F)cc3F)c2c1F`: the minimum inhibitory concentration (MIC) against Bacillus cereus was 0.12 µg/mL (≈ 0.285 µM); in [3] it was 0.12 µg/mL (≈ 0.285 µM); in the data set on Morganella morganii, 0.25 µg/mL (≈ 0.593 µM); against Enterobacter cloacae, 0.06 µg/mL (≈ 0.142 µM); against Pseudomonas aeruginosa, 1 µg/mL (≈ 2.37 µM); against Escherichia coli, 0.12 µg/mL (≈ 0.285 µM). Further, the minimum inhibitory concentration (MIC) against Enterococcus faecalis is 1 µg/mL (≈ 2.37 µM); against Proteus vulgaris, 0.5 µg/mL (≈ 1.19 µM); in the data set with Klebsiella pneumoniae it was 0.06 µg/mL (≈ 0.142 µM); against Staphylococcus aureus, 0.12 µg/mL (≈ 0.285 µM); in the data set with Bacillus subtilis, 0.06 µg/mL (≈ 0.142 µM). Moreover, the ED50 with Mus musculus [1] worked out at 10 mg/kg; in the data set on Mus musculus [2], 2.3 mg/kg; with Mus musculus [6], 61 mg/kg. Also, the “Log k'” value in data set [4] came to 0.2644. Besides, the solubility in [5] stood at 23.4 µg/mL (≈ 55.5 µM). In addition, the area under the curve (AUC) in data set [7] worked out at 22300 ng·h/mL.
